# Source: article PMC8378355 (BMJ Open Diabetes Research & Care, 2021)
# What was measured:
# insulin receptor (IR) = insulin receptor (IR) (Homo sapiens, UniProt P06213); assay: IR affinity relative to HI; format: binding
# [1] = test system: extracellular-regulated kinase (ERK); assay: Phospho-ERK in CHO-hIR cells; format: cell-based, Chinese Hamster; settings: HSA 0.1%, n=3; for EC50: read-out: EC50 (nM) Mean (95% CI), Phospho-ERK in CHO-hIR cells
# protein kinase B (AKT) = assay: Phospho-AKT in CHO-hIR cells; format: cell-based, Chinese Hamster; settings: read-out: EC50 (nM) Mean (95% CI), Phospho-AKT in CHO-hIR cells; HSA 0.1%, n=3
# rat hepatocytes = assay: Glycogen accumulation in rat hepatocytes; format: cell-based; settings: for EC50: read-out: EC50 (nM) Mean (95% CI), Glycogen accumulation in rat hepatocytes, n=7, geometric mean
# In short: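 Hepatocytes are isolated from rat by two-step collagenase perfusion. […] Determine cellular glycogen as glucose released after amyloglucosidase digestion.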
# Human IR-A = Human IR-A (Homo sapiens, UniProt P06213); assay: Human IR-A binding, competition scintillation proximity assay; settings: n=3
# Human IR-B = Human IR-B (Homo sapiens, UniProt P06213); assay: Human IR-B binding, competition scintillation proximity assay; settings: n=3
# Human IGF-1R = Human IGF-1R (Homo sapiens, UniProt P08069); assay: Human IGF-1R binding, competition scintillation proximity assay; settings: HSA 0%, n=4
# [2] = molecular target: human insulin receptors (hIRs) (Homo sapiens, UniProt P06213); assay: IR phosphorylation in CHO-hIR cells; format: cell-based
# primary rat adipocytes = assay: Lipogenesis in rat adipocytes; format: cell-based; settings: HSA 0.1%, n=4
# L6-hIR cells [3] = assay: Glycogen synthesis in rat L6-hIR cells; format: cell-based; settings: HSA 0.1%, n=4
# In short: (§1)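 L6-hIR cells are a rat skeletal myoblast L6 line stably transfected with the A isoform of human IR. MCF-7 is a human mammary adenocarcinoma line.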
# MCF-7 cells [4] = assay: Glycogen synthesis in human MCF-7 cells; format: cell-based; settings: HSA 0%, n=5
# In short: as §1
# L6-hIR cells [5] = assay: DNA synthesis; format: cell-based, rat; settings: HSA 0%, n=5
# MCF-7 cells [6] = assay: DNA synthesis; format: cell-based, human; settings: HSA 0%, n=4
# COLO-205 cells = assay: DNA synthesis; format: cell-based, human; settings: HSA 0%, n=3
# HMEC cells = assay: DNA synthesis; format: cell-based, human; settings: HSA 0%, n=7
# [7] = Clinical pharmacology trial: pharmacokinetics, total serum insulin icodec; format: in vivo, human
# In short: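 Randomized, double-blind, double-dummy, active-controlled, multiple-dose escalation trial in adults aged 18–64 with type 2 diabetes on insulin (HbA1c ≤9.0%). Participants received once-weekly s.c. thigh injections at 12, 20 or 24 nmol/kg (one dose per cohort) for 5 weeks, at ~20:00. Total serum test compound (free plus albumin-bound) was measured by a specific assay at prespecified times, from predose to 36 days after the last dose.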
# [8] = test system: individuals with type 2 diabetes; assay: Clinical pharmacology trial: safety assessments; format: in vivo, human
# In short: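 Dose-escalation trial in type 2 diabetes. Three sequential cohorts received once-weekly s.c. thigh injections at 12, 20 or 24 nmol/kg with once-daily placebo for 5 weeks. Safety covered adverse events, hypoglycemic episodes, injection site reactions, vital signs, physical examination, clinical laboratory tests and ECG. An internal safety group reviewed blinded interim data before each escalation.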
# Human IGF-1R, sequence (P08069 31-736 limits assumed): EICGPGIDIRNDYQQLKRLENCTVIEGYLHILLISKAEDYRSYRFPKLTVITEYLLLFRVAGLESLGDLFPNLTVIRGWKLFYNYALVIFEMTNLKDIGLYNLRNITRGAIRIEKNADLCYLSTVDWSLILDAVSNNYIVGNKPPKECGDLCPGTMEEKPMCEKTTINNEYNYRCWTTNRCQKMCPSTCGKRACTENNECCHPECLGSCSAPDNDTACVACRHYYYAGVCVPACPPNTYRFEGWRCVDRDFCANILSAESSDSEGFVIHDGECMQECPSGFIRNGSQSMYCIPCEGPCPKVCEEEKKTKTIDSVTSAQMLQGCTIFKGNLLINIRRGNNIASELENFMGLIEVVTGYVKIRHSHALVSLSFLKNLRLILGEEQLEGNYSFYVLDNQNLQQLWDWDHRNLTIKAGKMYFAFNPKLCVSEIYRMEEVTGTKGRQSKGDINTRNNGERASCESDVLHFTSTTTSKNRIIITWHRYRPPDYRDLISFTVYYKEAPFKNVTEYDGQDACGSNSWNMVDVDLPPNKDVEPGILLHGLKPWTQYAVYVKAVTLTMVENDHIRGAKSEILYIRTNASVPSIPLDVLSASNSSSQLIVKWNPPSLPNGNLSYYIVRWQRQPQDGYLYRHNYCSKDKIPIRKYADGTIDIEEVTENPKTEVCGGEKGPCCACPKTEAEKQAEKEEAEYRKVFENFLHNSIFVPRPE
# Human IGF-1R, sequence (P08069 741-1367 partner limits assumed): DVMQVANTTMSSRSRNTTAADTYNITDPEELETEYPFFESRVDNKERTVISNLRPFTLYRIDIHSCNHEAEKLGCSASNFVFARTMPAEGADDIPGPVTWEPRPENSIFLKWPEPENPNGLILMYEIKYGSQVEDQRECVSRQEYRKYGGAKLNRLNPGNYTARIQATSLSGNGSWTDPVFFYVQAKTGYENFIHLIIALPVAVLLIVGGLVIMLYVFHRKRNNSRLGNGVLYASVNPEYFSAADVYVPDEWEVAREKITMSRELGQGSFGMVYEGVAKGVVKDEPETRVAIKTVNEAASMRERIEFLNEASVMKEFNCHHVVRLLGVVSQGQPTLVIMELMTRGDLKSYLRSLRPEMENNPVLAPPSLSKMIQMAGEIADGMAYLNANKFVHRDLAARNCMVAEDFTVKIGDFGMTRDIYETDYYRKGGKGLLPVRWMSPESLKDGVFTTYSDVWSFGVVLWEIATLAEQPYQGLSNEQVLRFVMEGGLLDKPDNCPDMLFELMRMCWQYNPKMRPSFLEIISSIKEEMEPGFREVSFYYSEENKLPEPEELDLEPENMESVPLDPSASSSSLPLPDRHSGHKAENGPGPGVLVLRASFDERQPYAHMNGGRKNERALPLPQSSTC
substance,measurement,setting,value
B16H: individual amino acid substitution TyrB16His in human insulin,IR affinity relative to HI,insulin receptor (IR); relative to HI,22%
desB30: human insulin with the threonine in position B30 deleted,influence on the IR affinity,insulin receptor (IR); deletion of threonine in position B30 of HI,no influence
human insulin [reference compound],EC50,[1],1.02 nM
same,EC50,protein kinase B (AKT),0.15 nM
same,EC50,rat hepatocytes; HSA 0%,0.28 nM
insulin icodec,"IC50 (%) Insulin icodec relative to human insulin Mean (95% CI), Human IR-A binding",Human IR-A; HSA 0%,0.50%
same,"IC50 (%) Insulin icodec relative to human insulin Mean (95% CI), Human IR-A binding",Human IR-A; HSA 1.5%,0.03%
same,"IC50 (%) Insulin icodec relative to human insulin Mean (95% CI), Human IR-B binding",Human IR-B; HSA 0%,0.78%
same,"IC50 (%) Insulin icodec relative to human insulin Mean (95% CI), Human IR-B binding",Human IR-B; HSA 1.5%,0.03%
same,"IC50 (%) Insulin icodec relative to human insulin Mean (95% CI), Human IGF-1R binding",Human IGF-1R,0.14%
same,agonism at IRs (activation of IRs and downstream AKT and ERK),"[2]; CHO-hIR cells, 0.1% HSA, in a similar manner as HI",full agonist
same,"EC50 (%) Insulin icodec relative to human insulin Mean (95% CI), IR phosphorylation in CHO-hIR cells","[2]; HSA 0.1%, n=3",0.21%
same,"EC50 (%) Insulin icodec relative to human insulin Mean (95% CI), Phospho-ERK in CHO-hIR cells",[1],0.39%
same,EC50,[1],271 nM
same,EC50,protein kinase B (AKT),245 nM
same,"EC50 (%) Insulin icodec relative to human insulin Mean (95% CI), Lipogenesis in rat adipocytes",primary rat adipocytes,0.029%
same,"EC50 (%) Insulin icodec relative to human insulin Mean (95% CI), Glycogen accumulation in rat hepatocytes","rat hepatocytes; HSA 0%, n=7",4.3%
same,"EC50 (%) Insulin icodec relative to human insulin Mean (95% CI), Glycogen accumulation in rat hepatocytes","rat hepatocytes; HSA 0.1%, n=8",0.24%
same,EC50,rat hepatocytes; HSA 0%,6.4 nM
same,"EC50 (%) Insulin icodec relative to human insulin Mean (95% CI), Glycogen synthesis in rat L6-hIR cells",L6-hIR cells [3],0.52%
same,"EC50 (%) Insulin icodec relative to human insulin Mean (95% CI), Glycogen synthesis in human MCF-7 cells",MCF-7 cells [4],0.26%
same,"EC50 (%) Insulin icodec relative to human insulin Mean (95% CI), DNA synthesis in rat L6-hIR cells",L6-hIR cells [5],0.6%
same,"EC50 (%) Insulin icodec relative to human insulin Mean (95% CI), DNA synthesis in human MCF-7 cells",MCF-7 cells [6],0.5%
same,"EC50 (%) Insulin icodec relative to human insulin Mean (95% CI), DNA synthesis in human COLO-205 cells",COLO-205 cells,2.0%
same,"EC50 (%) Insulin icodec relative to human insulin Mean (95% CI), DNA synthesis in human HMEC cells",HMEC cells,0.2%
same,time to maximum concentration (median tmax),"[7]; type 2 diabetes, once-weekly s.c. dosing",16 h
same,maximum serum concentration at steady state,[7]; week 5 of once-weekly dosing,< 500 nmol/L
same,"adverse events, number of events","[8]; 12 nmol/kg once weekly, n=13",33 events
same,"adverse events, number of individuals with events","[8]; 12 nmol/kg once weekly, n=13",13 individuals
same,"adverse events, number of events","[8]; 20 nmol/kg once weekly, n=13",19 events
same,"adverse events, number of individuals with events","[8]; 20 nmol/kg once weekly, n=13",9 individuals
same,"adverse events, number of events","[8]; 24 nmol/kg once weekly, n=12",23 events
same,"adverse events, number of individuals with events","[8]; 24 nmol/kg once weekly, n=12",9 individuals
same,"serious or severe adverse events, severe hypoglycemic episodes, injection site reactions or clinically significant findings in vital signs, physical examination, clinical laboratory assessments or ECG","[8]; 12, 20, 24 nmol/kg once weekly for 5 weeks",No serious or severe adverse events
same,tolerability,"[8]; 12, 20, 24 nmol/kg once weekly for 5 weeks, type 2 diabetes",well tolerated
